Where two headings read alike, the source gives them in different places.
Experiments:
cAMP [1] = assay type: cell-based, human; settings: propranolol 1 μM; HEK cells
Method in brief: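 HEK-293 cells were grown in MEM with 10% FBS at 37°C in 5% CO2, plated on poly-D-lysine coverslips and transfected by Lipofectamine-2000 (0.5–3 μg plasmid per dish). Cells were given norepinephrine, then 25 μM forskolin plus 50 μM IBMX. CFP/YFP ratios were computed after per-channel background subtraction and normalized to the forskolin/IBMX response. Concentration-response curves were fitted with the Hill equation.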

cAMP in L23 neurons = experiment: In vivo 2pFLIM of cAMP responses to enforced running in L23 neurons; design: species or system mouse; settings: intraperitoneal injection; cAMPFIRE-L
Method in brief: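 cAMPFIRE-L was expressed in L2/3 somatosensory pyramidal neurons by in utero electroporation of C57BL/6 embryos at E15.5. Plasmid (~2–3 μg/μL, 1 μL) went into the lateral ventricle, followed by five 100-ms pulses at 35 V, 1 Hz. A cranial window was fitted at P30–60 with two weeks' recovery. Awake head-fixed mice on a treadmill (rotary-encoder velocity) were imaged by 2pFLIM of running-evoked responses before and after i.p. drug.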

cAMP [2] = experiment: 2pFLIM response to norepinephrine in CA1 neurons in cultured hippocampal slices; assay type: cell-based, rat
Method in brief: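 Rat hippocampal slices (400 μm, P6–7 pups of both sexes) were cultured at 35°C in 5% CO2 and imaged 2–3 days after transfection in carbogen-gassed aCSF with 4 mM CaCl2 and 4 mM MgCl2. CA1 neurons expressing cAMPFIRE-M received 0.1 μM norepinephrine with or without 1 μM propranolol, followed by wash. cAMPFIRE-L and its R279E mutant received 1 μM norepinephrine. Data are mean ± s.e.m. over cells.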

[3] = system: cAMP in L23 pyramidal neurons; experiment: In vivo 2pFLIM of tonic cAMP in L23 pyramidal neurons of awake head-fixed mice; design: species or system mouse; settings: for effect on cAMP in neuronal dendrites / effect on cAMP in neuronal somas: intraperitoneal, yohimbine 5 mg/kg, propranolol 25 mg/kg
Method in brief: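 Awake, head-fixed mice carried cAMPFIRE-L in L2/3 somatosensory neurons, introduced by in utero electroporation at E15.5, and were imaged by 2pFLIM through a cranial window fitted at P30–60. Isoflurane (1.5%) was given by nose cone; other drugs were given i.p., including morphine at 25 mg/kg. Lifetime was taken as mean photon emission time from soma and dendrite ROIs. Data are mean ± s.e.m.; paired two-tailed t-test.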

Structure (SMILES)	effect on sensor response to norepinephrine (cAMP [1])	effect on negative cAMP responses to enforced running (cAMP in L23 neurons)	effect on positive cAMP responses to enforced running (cAMP in L23 neurons)	effect on sensor response to norepinephrine (cAMP [2])	effect on cAMP in neuronal dendrites ([3]; cAMPFIRE-L)	effect on cAMP in neuronal somas ([3]; cAMPFIRE-L)	effect on cAMP levels in neuronal somas ([3]; 1.5% inhaled, measured using cAMPFIRE-L)	time to plateau of cAMP decrease post administration ([3]; morphine 25 mg/kg)	effect on cAMP activity in L23 neurons ([3]; morphine 25 mg/kg, cAMPFIRE-L)
CC(C)NCC(O)COc1cccc2ccccc12 (stereo not shown) [propranolol]	blocked	reduced	did not affect	blocked	decreased	decreased	–	–	–
FC(F)OC(Cl)C(F)(F)F (stereo not shown) [Isoflurane, isoflurane]	–	–	–	–	–	–	significantly reduced	–	–
CN1CC[C@]23c4c5ccc(O)c4O[C@H]2[C@@H](O)C=C[C@H]3[C@H]1C5 [Morphine, morphine]	–	–	–	–	–	–	–	~ 40 minutes	decreased
COC(=O)[C@@H]1[C@H]2C[C@H]3c4[nH]c5ccccc5c4CCN3C[C@@H]2CC[C@@H]1O [yohimbine]	–	significantly attenuated	increased	–	increased	little effect	–	–	–
